According to ChEMBL document CHEMBL3045897, “Bioactivity of compounds from Acmella oleracea against Tuta absoluta (Meyrick) (Lepidoptera: Gelechiidae) and selectivity to two non-target species” (Pest Manag Sci, 2012):

Key:
Tetragonisca angustula = assay: Contact toxicity against adult Tetragonisca angustula assessed as mortality after 24 hr; type: organism-based; settings: in vivo, topical_or_ocular
Procedure, shortened: (§1)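 Topical application of 0.5 µL test solution in acetone per insect; controls got 0.5 µL acetone alone. Insects were held singly with food in small petri dishes at 25 ± 0.5 °C, 75±5% RH and a 12 h photoperiod. Mortality (dead or motionless insects) was scored at 24 h.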

Solenopsis saevissima = assay: Contact toxicity against adult Solenopsis saevissima assessed as mortality after 24 hr; type: organism-based; settings: in vivo, topical_or_ocular; procedure, shortened: as §1
[1] = Contact toxicity against adult Tetragonisca angustula assessed as mortality at contact LD80 for second-instar larvae of Tuta absoluta measured after 24 hr; type: organism-based; settings: in vivo, topical or ocular
[2] = Contact toxicity against adult Solenopsis saevissima assessed as mortality at contact LD80 for second-instar larvae of Tuta absoluta measured after 24 hr; type: organism-based; settings: in vivo, topical or ocular
[3] = Selectivity ratio of LD50 for adult Solenopsis saevissima to LD50 for second-instar larvae of Tuta absoluta
Procedure, shortened: (§2)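 Test solutions in acetone were applied topically at 0.5 µL per insect, with acetone alone as control. Insects were then held individually in petri dishes with food at 25 ± 0.5 °C, 75±5% RH and a 12 h photoperiod. Mortality (dead or motionless) was scored at 24 h. LD50 values came from probit analysis of dose–mortality data for each species, and SLR50 was computed from these LD50 values.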

[4] = Selectivity ratio of LD50 for adult Tetragonisca angustula to LD50 for second-instar larvae of Tuta absoluta; procedure, shortened: as §2
Tuta absoluta [5] = assay: Contact toxicity against second-instar larvae of Tuta absoluta assessed as mortality after 24 hr; type: functional; procedure, shortened: as §1
Tuta absoluta [6] = assay: Ratio of permethrin LD50 to compound LD50 for second-instar larvae of Tuta absoluta assessed as mortality after 24 hr; type: functional

| SMILES | LD80 (Tetragonisca angustula) [µg/mg] | LD80 (Solenopsis saevissima) [µg/mg] | mortality at 24 h [1] [%] | mortality at 24 h [2] [%] | Ratio [3] | Ratio [4] | LD50 (Tetragonisca angustula) [µg/mg] | LD50 (Solenopsis saevissima) [µg/mg] | LD50 (Tuta absoluta [5]) [µg/mg] | LD80 (Tuta absoluta [5]) [µg/mg] | Ratio (Tuta absoluta [6]) |
| --- | --- | --- | --- | --- | --- | --- | --- | --- | --- | --- | --- |
| C#CC#CCCCC/C=C/C(=O)NCC(C)C | 2.02 | 2.22 | – | – | – | – | – | – | – | – | – |
| C#CC#CCCCC/C=C/C(=O)NC[C@H](C)CC | 2.26 | 4.4 | 59 | 55 | 1.64 | 1.35 | 1.1 | 1.33 | 0.81 | 1.76 | – |
| CC1(C)C(C=C(Cl)Cl)C1C(=O)OCc1cccc(Oc2ccccc2)c1 (stereo not drawn) [PERMETHRIN] | 0.002 | 1.458 | 100 | 100 | 0.00042 | 0.065 | 0.0003 | 0.046 | 0.71 | 2.57 | – |
| C/C=C/C=C\CC/C=C/C(=O)NCC(C)C [Spilanthol] | 0.81 | 1.12 | 58 | 68 | 1.38 | 2.69 | 0.35 | 0.18 | 0.13 | 0.56 | 5 |
